The record followed here is ChEMBL document CHEMBL5316296, “Indole Derivatives as New Structural Class of Potent and Antiproliferative Inhibitors of Monocarboxylate Transporter 1 (MCT1; SLC16A1)” (J Med Chem, 2023).

Activity calls are given as the source filed them. The calls are words filed in the database; no cut-off is given here.

The target in series [1] is T1, Monocarboxylate transporter 4 (Homo sapiens) (UniProt O15427).
T1 sequence (whole entry): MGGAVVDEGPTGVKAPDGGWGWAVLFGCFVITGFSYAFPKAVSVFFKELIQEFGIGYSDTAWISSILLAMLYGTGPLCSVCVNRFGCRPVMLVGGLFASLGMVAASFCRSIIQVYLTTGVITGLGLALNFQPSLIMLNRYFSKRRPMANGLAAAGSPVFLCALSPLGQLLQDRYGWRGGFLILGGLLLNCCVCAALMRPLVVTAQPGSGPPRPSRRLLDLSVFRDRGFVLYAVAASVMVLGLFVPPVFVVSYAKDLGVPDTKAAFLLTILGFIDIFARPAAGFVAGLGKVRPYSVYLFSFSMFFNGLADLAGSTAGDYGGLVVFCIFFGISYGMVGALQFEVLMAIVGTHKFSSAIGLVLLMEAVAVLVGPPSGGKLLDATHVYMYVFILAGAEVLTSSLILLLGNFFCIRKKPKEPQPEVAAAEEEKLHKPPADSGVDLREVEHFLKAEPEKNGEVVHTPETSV
Briefly: Inhibition of MCT4 in human MDA-MB-231 cells assessed as inhibition of acidic lactate extrusion by measuring reduction in pH at 10 uM incubated for 12 hrs by BCECF-AM dye based fluorescence spectrophotometric analysis. The format is cell-based. Put shortly:
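MDA-MB-231 cells (50,000/well) plated overnight, then treated with 10 μM compound for 12 h at 37 °C. Loaded with BCECF-AM (5 μM, 1 h), washed twice. Intracellular pH from emission ratio against per-plate calibration (pH 4.5–7.5 buffers with 10 μM nigericin and 10 μM valinomycin, 30 min, room temperature).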

Another series relates to NIH3T3. The series can be described thus: Cytotoxicity against mouse NIH3T3 cells assessed as cell viability incubated for 72 hrs by MTT assay. Conditions: nih3t3, 72 h. The format is toxicity, cell-based. Put shortly: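 NIH/3T3 murine embryonic fibroblasts (5000/well) screened at 10 and 50 μM compound for 72 h at 37 °C, 5% CO2. MTT readout (1 h), DMSO-dissolved formazan read at 570 nm, 690 nm background. DMSO and culture medium define 0 and 100% viability; at least three independent experiments.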

Series [2] in a line: Induction of doxorubicin sensitization in human A2780 ADR cells expressing ABCB1 assessed as doxorubicin at 3.5 uM incubated for 72 hrs by MTT assay. In kind it is functional. Put shortly:
(§1)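 ABCB1-expressing A2780/ADR cells (grown in RPMI-1640 with 10% FBS) were exposed to a doxorubicin dilution series, with or without a fixed test-compound level of 1.0, 2.0, 3.5 or 5.0 μM. Viability was read by MTT, with DMSO as 0% and medium as 100%. GI50 values come from at least three independent experiments and are compared with doxorubicin alone on sensitive A2780 cells.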
Background: Tetrazolium dyes change colour on reduction, which living cells bring about.

Series [3] in a line: Induction of doxorubicin sensitization in human A2780 ADR cells expressing ABCB1 assessed as doxorubicin at 1 uM incubated for 72 hrs by MTT assay. In kind it is functional. The gist of the method:
as §1

The subject of a further series is A2780 ADR. The series can be described thus: Induction of doxorubicin sensitization in human A2780 ADR cells expressing ABCB1 assessed as left shift of the concentration-effect curve at 5 uM incubated for 72 hrs by MTT assay. In kind it is functional, cell-based. Put shortly:
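ABCB1-expressing A2780/ADR cells given test compound at 1.0, 2.0, 3.5 or 5.0 μM with a doxorubicin series; MTT viability readout. Shift of doxorubicin concentration-effect curve compared against parental A2780. DMSO and medium define 0 and 100%; at least three independent experiments.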

Series [4] can be described thus: Induction of doxorubicin sensitization in human A549 cells expressing MCT1 assessed as doxorubicin GI50 at 100 nM incubated for 72 hrs by MTT assay. The format is functional. The gist of the method:
(§2)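 A-549 cells (~5000/well) given test compound at fixed 50, 100 or 500 nM plus doxorubicin dilution series 50 nM–50 μM. Incubated 72 h at 37 °C, 5% CO2, then MTT readout.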

In the next series the test system is A549. Briefly: Antiproliferative activity against human A549 cells expressing MCT1 assessed as effect on cell viability incubated for 72 hrs in the presence of glucose by MTT assay. The format is functional, cell-based. Put shortly: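 A-549 cells (5000/well) with compound over 72 h; glucose added every 12 h to give 25% or 50% of the original 4.5 g/L. Viability by MTT, absorbance 570 nm (690 nm background). DMSO and culture medium define 0 and 100%; at least three independent experiments.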

A short description of series [5]: Induction of doxorubicin sensitization in human A2780 ADR cells expressing ABCB1 assessed as doxorubicin at 2 uM incubated for 72 hrs by MTT assay. In kind it is functional. Put shortly: as §1
The nature of series [6]: Induction of doxorubicin sensitization in human A549 cells expressing MCT1 assessed as doxorubicin GI50 at 50 nM incubated for 72 hrs by MTT assay. In kind it is functional. Put shortly:
as §2

A short description of series [7]: Induction of doxorubicin sensitization in human A2780 ADR cells expressing ABCB1 assessed as doxorubicin at 5 uM incubated for 72 hrs by MTT assay. In kind it is functional. The gist of the method:
as §1

A short description of series [8]: Growth inhibition of human A549 cells expressing MCT1 at 50 uM incubated for 72 hrs by MTT assay relative to control. Conditions: read-out: GI. The format is toxicity, cell-based.
A short description of series [9]: Antiproliferative activity against human A2780 ADR cells expressing ABCB1 assessed as growth inhibition incubated for 72 hrs by MTT assay. The format is functional.

With `COC(=O)/C(C#N)=C/c1cn(CC(=O)Nc2ccc(C)cc2)c2ccccc12`, the inhibition entry in series [1] was “inactive”. In addition, the Activity entry in the series on NIH3T3 is listed as “Non-Toxic”.

As for `COC(=O)/C(C#N)=C/c1cn(CC(=O)Nc2ccccc2)c2ccccc12`, the inhibition entry in series [1] was “inactive”. The Activity entry in the series with NIH3T3 is recorded as “Non-Toxic”.

Consider `N#C/C(=C\c1ccc(O)cc1)C(=O)O` [alpha-CYANO-4-HYDROXYCINNAMIC ACID], for which, in the series on NIH3T3, the Activity result is recorded as “Non-Toxic”.

In the case of `COC(=O)/C(C#N)=C/c1cn(CC(=O)Nc2ccc3ccccc3c2)c2ccccc12`, the inhibition result in series [1] is “inactive”. Besides, the Activity entry in the series on NIH3T3 is on record as “Non-Toxic”.

With `COC(=O)/C(C#N)=C/c1cn(CC(=O)Nc2cccc3ccccc23)c2ccccc12`, the inhibition entry in series [1] is “inactive”. Besides, the Activity entry with NIH3T3 is recorded as “Non-Toxic”.

`COC(=O)/C(C#N)=C/c1cn(CC(=O)Nc2c(Cl)cccc2Cl)c2ccccc12`: the inhibition result in series [1] was “inactive”. The Activity result in the series on NIH3T3 is “Non-Toxic”.

The term GI50 denotes the concentration at which growth is held to half of that of the control. For `COC(=O)/C(C#N)=C/c1cn(CC(=O)Nc2ccc(C)cn2)c2ccccc12`, the GI50 in series [2] came to 0.0324 µM; in series [3], 0.516 µM; in series [4], 0.0254 µM; in [5], 0.165 µM; in series [6], 0.0386 µM; in series [7], 0.0129 µM. In the series with A2780 ADR, the result was Active. Further, in series [1], the inhibition entry was “inactive”. Moreover, in the series on NIH3T3, the Activity entry is on record as “Non-Toxic”. In the series on A549, the result was inactive.

Take `COC(=O)/C(C#N)=C/c1cn(CC(=O)Nc2cccnc2)c2ccccc12`: the inhibition entry in series [1] is “inactive”. Also, the Activity entry in the series with NIH3T3 is listed as “Non-Toxic”.

Consider `COC(=O)/C(C#N)=C/c1cn(CC(=O)Nc2ccc(F)cc2)c2ccccc12`, for which the inhibition result in series [1] is “inactive”. Also, the Activity entry in the series on NIH3T3 is listed as “Non-Toxic”.

For `COC(=O)/C(C#N)=C/c1cn(CC(=O)Nc2ccccn2)c2ccccc12`, the inhibition entry in series [1] was “inactive”. The Activity entry in the series with NIH3T3 was “Non-Toxic”.

As for `O=C(O)C(=O)CBr` [BROMOPYRUVATE], in [8], the inhibition at 72 h, 50 µM is ≥ 90%.

As for `COC(=O)/C(C#N)=C/c1cn(CC(=O)Nc2ccc(Br)cc2)c2ccccc12`, the inhibition entry in [1] is “inactive”. For the same compound, the Activity entry in the series on NIH3T3 is on record as “Non-Toxic”.

For `COC(=O)/C(C#N)=C/c1cn(CC(=O)Nc2ccc(Cl)cc2)c2ccccc12`, the inhibition entry in series [1] is “inactive”. In addition, the Activity result in the series on NIH3T3 is listed as “Non-Toxic”.

As to `COC(=O)/C(C#N)=C/c1cn(CC(=O)Nc2ccccc2C)c2ccccc12`, the inhibition entry in series [1] is “inactive”. Further, the Activity entry in the series on NIH3T3 is given as “Non-Toxic”.

On to `COc1cccc2c1C(=O)c1c(O)c3c(c(O)c1C2=O)C[C@@](O)(C(=O)CO)C[C@@H]3O[C@H]1C[C@H](N)[C@H](O)[C@H](C)O1` [DOXORUBICIN], for which the GI50 in [9] turned out to be 0.802 µM.

As for `COC(=O)/C(C#N)=C/c1cn(CC(=O)Nc2ccccc2OC)c2ccccc12`, the inhibition entry in [1] is “inactive”. The Activity result with NIH3T3 is listed as “Non-Toxic”.

Consider `COC(=O)/C(C#N)=C/c1cn(CC(=O)Nc2ccc(OC)cc2)c2ccccc12`, for which the GI50 was determined as 0.11 µM in series [2]; 0.332 µM in series [3]; 0.0277 µM in series [4]; 0.214 µM in series [5]; 0.04 µM in series [6]; 0.0322 µM in [7]. In addition, the outcome in the series with A2780 ADR was Active. In series [1], the inhibition result is “inactive”. For the same compound, the Activity result with NIH3T3 is on record as “Non-Toxic”. The result in the series on A549 was inactive.

As for `COC(=O)/C(C#N)=C/c1cn(CC(=O)Nc2cccc(OC)c2)c2ccccc12`, the inhibition entry in series [1] is “inactive”. In addition, the Activity entry in the series with NIH3T3 is recorded as “Non-Toxic”.

For the compound `COC(=O)/C(C#N)=C/c1cn(CC(=O)Nc2ccc(Br)cn2)c2ccccc12`, the inhibition entry in series [1] is “inactive”. Further, the Activity result in the series on NIH3T3 was “Non-Toxic”.
